# Compound activity deposited in PubChem by several laboratories.
# An excerpt weighted towards active compounds, which were near 1.6% of everything screened.
# PG9 Ab binder: small molecules binding HIV-1 gp120 antibody PG9. inhibition, % at 6.7 µM. AID 624416. TR-FRET gp120-PG9 antibody binding. 360,000 compounds, 0.43% hits; in the data active means inhibition above about 8.5%
# NR1D1 modulator: modulators of human Rev-erb alpha DNA binding; Rev-erbα–FITC-DNA binding, fluorescence polarization, 90 min; 370,000 compounds, 0.79% hits; AID 1259318; activity, % at 10 µM;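 active means activity above about 14%, limit read from the data; passing the limit was not always enough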;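 further: 0% = DMSO wells with 35 nM protein and 100% = DMSO wells with 750 nM protein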
# Target sequence (P20393 whole entry, looked up): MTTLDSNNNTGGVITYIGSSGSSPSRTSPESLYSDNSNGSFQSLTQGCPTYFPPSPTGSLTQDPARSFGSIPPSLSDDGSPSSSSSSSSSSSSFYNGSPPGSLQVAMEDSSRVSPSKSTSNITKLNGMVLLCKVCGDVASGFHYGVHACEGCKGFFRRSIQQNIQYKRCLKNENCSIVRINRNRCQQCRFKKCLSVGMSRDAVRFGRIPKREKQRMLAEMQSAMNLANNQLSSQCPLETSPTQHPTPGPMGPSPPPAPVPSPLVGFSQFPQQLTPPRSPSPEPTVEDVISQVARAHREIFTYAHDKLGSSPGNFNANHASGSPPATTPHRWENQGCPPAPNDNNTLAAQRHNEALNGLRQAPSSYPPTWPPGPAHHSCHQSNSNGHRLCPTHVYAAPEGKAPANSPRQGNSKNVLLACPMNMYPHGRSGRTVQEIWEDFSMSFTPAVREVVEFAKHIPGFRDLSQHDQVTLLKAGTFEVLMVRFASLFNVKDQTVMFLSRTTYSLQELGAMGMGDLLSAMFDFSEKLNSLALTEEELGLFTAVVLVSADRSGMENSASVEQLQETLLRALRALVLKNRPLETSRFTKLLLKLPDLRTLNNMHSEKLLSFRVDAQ
# NR2E3 ag-1: agonists of human nuclear receptor NR2E3 | Q9Y5X4 | GST-NR2E3/biotin-RetCOR TR-FRET, 1536-well | inhibition of corepressor binding, % at 4.78 µM | 320,000 compounds, 0.12% hits | AID 2300;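 active means percent inhibition above the cutoff of mean plus 3 SD of all tested compounds, set per screening campaign, cut at about 20% in these data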;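 further: 0% = DMSO wells and 100% = biotin wells as full block of FRET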
#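 System: GST-tagged NR2E3 plus biotinylated RetCOR corepressor; Amount: 1.35 nM GST-tagged NR2E3 final; Dosing: single nominal compound dose of 4.8 µM; Schedule: 5 h incubation at 4 °C; Technique: TR-FRET with europium anti-GST and streptavidin-D2, 340 nm excitation; Controls: biotin wells as high control, 0.6% DMSO wells as low control.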
# NR2E3 ag-2: agonists of human NR2E3 nuclear receptor | Q9Y5X4 | CHO-S Gal4-NCOR/VP16-NR2E3 two-hybrid, luciferase | inhibition of corepressor binding, % at 3.98 µM | 360,000 compounds, 0.35% hits | AID 602229;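 active means inhibition above the mean of all tested compounds plus 3 SD, cut at about 70% in these data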;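 further: 0% = DMSO with NR2E3 transfected cells and 100% = cells lacking NR2E3 construct; higher means lower luciferase signal from less NR2E3 corepressor binding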
# VLA-4 inh: inhibition in a human VLA-4 binding assay | P13612 | VLA-4 expressing cells, ligand binding flow cytometry | 330,000 compounds, 0.2% hits | inhibition, % (about 7 µM as worked out from the volumes in the protocol) | AID 2557; in the data active means inhibition above about 50%
# NR2E3 ag confirm: confirmation of human NR2E3 agonists | shares compounds with NR2E3 ag-2 | CHO-S mammalian two-hybrid NR2E3-NCOR, luciferase luminescence | inhibition, % at 3.98 µM | 2,300 compounds, 51% hits | AID 624378;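 active means average inhibition above a cutoff equal to the mean inhibition of all tested compounds plus one SD, cut at about 70% in these data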;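 further: 0% = DMSO in NR2E3 cells and 100% = DMSO in cells lacking NR2E3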
# VP16 counter: counter-screen for NR2E3 agonists: GAL4-VP16 reporter inhibitors; shares compounds with NR2E3 ag-2; CHO-S GAL4-VP16 luciferase reporter, luminescence; inhibition, % at 3.98 µM; 2,300 compounds, 29% hits;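 active means mean inhibition above a cutoff equal to the average over all tested compounds plus one standard deviation, cut at about 70% in these data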;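 further: luciferase from a UAS reporter driven by GAL4-VP16 transactivation; 0% = DMSO with VP16-transfected cells and 100% = DMSO with cells lacking VP16; higher means less reporter light so more repression of VP16 activity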
# Starred values were filed as active, the others as inactive; . = not tested or not shown.
SMILES,PG9 Ab binder,NR1D1 modulator,NR2E3 ag-1,NR2E3 ag-2,VLA-4 inh,NR2E3 ag confirm,VP16 counter
CC1C(OC(=O)CCC(=O)NC(C)(C)CO)O[C@H]2OC3(C)CC[C@H]4[C@H](C)CCC1C24OO3 (stereo not given in full),0.1,1.9,2.4,97.2*,1.8,94.9*,74.8*
CCN(CC)C(=O)c1ccc(NC(=O)c2cccc(S(=O)(=O)N3CCN(Cc4ccccc4)CC3)c2)cc1,-2.0,-1.5,-1.6,57.0,7.6,53.9,51.6
O=c1[nH]c2ccccc2n1C1CCN(C(c2ccccc2)c2nnnn2-c2ccc3c(c2)OCCO3)CC1 (stereo not given),-0.4,7.6,.,17.3,.,.,.
OCC(O)[C@H]1O[C@@H]2O[C@H](C(Cl)(Cl)Cl)O[C@@H]2[C@H]1O (stereo not given in full),.,-4.2,.,.,.,.,.
CN(C)c1ccc(-[n+]2c(-c3ccccc3)cc(-c3ccccc3)cc2-c2ccccc2)cc1,0.7,0.7,.,51.2,.,96.3*,64.9
C=C(C)C1CNC(C(=O)O)C1CC(=O)O (stereo not given),.,-3.9,.,.,.,.,.
COc1cc(C2c3cc4c(cc3CC3COC(=O)C32)OCO4)cc(OC)c1O (stereo not given),-0.2,-1.6,.,30.4,.,.,.
CC(C)(O)C(Cl)(Cl)Cl,.,-2.5,.,.,.,.,.
COP(=S)(OC)Oc1cc(Cl)c(Cl)cc1Cl,.,4.0,.,.,.,.,.
Cc1ccc2nc(-c3ccc(CN4CCC(n5c(=O)[nH]c6cc(Cl)ccc65)CC4)cc3)c(-c3ccccc3)nc2c1,-0.3,-5.5,.,.,.,.,.
CCC(=O)[C@@H](C)[C@@H](O)[C@H](C)C[C@@H](C)C1OC(=O)C[C@@]2(O)CC=C(C)C(O2)C(C)=CCCC[C@H](O[C@H]2C[C@@H](OC(N)=O)[C@H](O)[C@@H](C)O2)C=C[C@H](C)C[C@H]1C (stereo not given in full),.,.,.,93.4*,.,97.6*,84.1*
COc1ccc(C[C@H]2NC[C@H](O)[C@H]2OC(C)=O)cc1,0.6,4.6,0.6,103.7*,24.0,98.9*,98.7*
C[C@H]1C[C@@H](C)C(=O)[C@@H]([C@H](O)CC2CC(=O)NC(=O)C2)C1,0.9,4.4,0.1,101.3*,0.0,100.0*,94.1*
CC(C)(C)CC(C)(C)c1ccc(O)cc1,.,9.7,.,.,.,.,.
COc1ccc2c(c1)/C(=C/c1cnc[nH]1)C(=O)N2,-14.3,0.7,-10.8,80.8*,-1.8,85.6*,24.9
CSCCC(c1nnnn1-c1ccc2c(c1)OCCO2)N1CCC(n2c(=O)[nH]c3ccccc32)CC1 (stereo not given),-3.5,1.4,.,54.5,.,30.2,5.9
Oc1cc(Cl)c(Cl)c(Cl)c1Cl,-1.2,3.5,.,73.9*,.,66.3,74.9*
COc1ccc(-n2c(/C=C3\C(=O)Nc4ccccc43)nc3ccccc3c2=O)cc1,-1.0,1.2,2.1,-5.0,-11.1,.,.
C=C[C@H]1CN2CC[C@H]1C[C@@H]2[C@H](O)c1ccnc2ccccc12,.,6.5,.,.,.,.,.
CCCC(C)C1(CC)C(=O)N=C(S)NC1=O (stereo not given),.,-3.5,.,.,.,.,.
CN(Cc1cccc(-c2ccncc2)c1)C(=O)Oc1ccc([N+](=O)[O-])cc1,.,.,.,89.6*,.,80.8*,74.3*
O=c1[nH]c2ccccc2n1C1CCN(C(c2ccccc2OC(F)(F)F)c2nnnn2-c2ccc3c(c2)OCCO3)CC1 (stereo not given),-2.3,10.8,.,60.9,.,53.8,14.3
CN1C2CCC1/C(=C/c1ccccn1)C(=O)/C2=C\c1ccccn1,-1.3,-0.9,3.8,88.2*,21.6,99.5*,25.8
O=S(=O)(c1ccc2ccccc2c1)N1Cc2cc(Br)ccc2-n2nncc2C1,-1.5,2.2,.,.,.,.,.
Cn1sc(Cl)cc1=O,.,5.2,.,.,.,.,.
SMILES,PG9 Ab binder,NR1D1 modulator,NR2E3 ag-1,NR2E3 ag-2,VLA-4 inh,NR2E3 ag confirm,VP16 counter
Cc1c(NS(=O)(=O)c2ccccc2)ccc([N+](=O)[O-])c1Cl,-0.1,2.9,.,84.6*,.,95.6*,84.4*
COc1cccc(C(c2nnnn2-c2ccc3c(c2)OCCO3)N2CCC(n3c(=O)[nH]c4ccccc43)CC2)c1OC (stereo not given),-2.0,-1.3,.,53.1,.,21.2,24.5
O=C1NC2C(=CC(O)C(O)C2O)c2cc3c(c(O)c21)OCO3 (stereo not given),-0.5,0.4,.,101.5*,.,100.4*,99.3*
CC(C)CC(NC(=O)CCCNC(=O)CCC(=O)OC1O[C@H]2OC3(C)CC[C@H]4[C@H](C)CCC(C1C)C24OO3)C(=O)O (stereo not given in full),0.2,2.5,-3.1,93.9*,-5.6,91.1*,74.0*
O=C1Nc2ccccc2/C1=C/c1nc2ccccc2c(=O)n1-c1ccc(O)cc1,-0.5,-2.2,0.6,-41.5,9.9,.,.
CCC1(CC)C(=O)NC(=O)NC1=O,.,-2.1,.,.,.,.,.
O=c1[nH]sc2cc(F)ccc12,2.6,3.2,.,49.6,.,17.9,-10.3
O=C1NC2C(O)C(O)C(O)C(O)C2c2cc3c(c(O)c21)OCO3 (stereo not given),-0.1,7.1,.,98.8*,.,98.5*,98.7*
COC(=O)[C@]12OC[C@]34C([C@@H](O)[C@@H]1O)[C@]1(C)CC(=O)C(O)=C(C)[C@@H]1C[C@H]3OC(=O)[C@H](O)[C@@H]24 (stereo not given in full),-0.6,1.5,2.0,63.4,.,14.9,10.8
O=C1NC2C(=CC(O)C(O)C2O)c2cc3c(cc21)OCO3 (stereo not given),0.1,1.5,.,100.2*,.,100.5*,97.2*
CCN(CCNc1ccc([N+](=O)[O-])c2cccnc12)S(=O)(=O)c1ccccc1,0.9,2.0,-0.3,-36.8,6.0,.,.
CC(C)(C)c1cc(O)ccc1O,2.4,-2.7,.,.,.,.,.
C[C@H](N)[C@H](O)c1ccc(O)c(O)c1,.,-32.5,.,.,.,.,.
CC(C)(C)c1cc(C=C(C#N)C#N)cc(C(C)(C)C)c1O,-2.1,3.6,-0.3,92.0*,-31.9,86.3*,89.5*
c1ccc(CCN2CCC3CCNC3C2)cc1 (stereo not given),0.4,-4.3,.,.,.,.,.
N#CC1c2ccccc2-n2nncc2CN1Cc1cc(Cl)cc(Cl)c1 (stereo not given),1.3,0.6,.,88.3*,.,78.9*,70.6*
Oc1cc(Cl)c(Cl)cc1Cl,-1.1,-7.1,.,.,.,.,.
CC1=CC(O)C(O)C2(C)C1CC1OC(=O)C(O)C3C(C)C(O)C4(O)OCC13C42 (stereo not given),.,.,.,-15.9,.,.,.
O=C1Nc2ccccc2/C1=C/c1cnc[nH]1,-10.4,3.5,-9.1,47.6,11.2,25.8,-1.3
O=C(Nc1ccc(Br)cc1)c1cc(Br)cc(Br)c1O,.,-1.6,.,.,.,.,.
